Activity data for one compound are collected here from ChEMBL document CHEMBL4382263, “Spirostaphylotrichin X from a Marine-Derived Fungus as an Anti-influenza Agent Targeting RNA Polymerase PB2” (J Nat Prod, 2018).

The structures appear in SMILES notation. The source made the active and inactive calls. The rule behind the calls is not given here.

This assay relates to Influenza A virus. Kind of assay: Antiviral activity against Influenza A virus H5N1 pseudovirus harboring IAV (A/Thailand/Kan353/2004(H5N1))-HA/IAV (A/Thailand/Kan353/2004(H5N1))-NA/HIV core plasmids infected in MDCK cells assessed as pseudovirus neutralization incubated for 30 mins with virus followed by viral infection and measured after 48 hrs by luciferase reporter gene assay. It is filed as functional, organism-based. An outline of the steps:
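Pseudovirus incubated with varying compound concentrations for 30 min at 37 °C, then added to MDCK cells for 48 h. Lysates read for luciferase activity; VSV-G pseudovirus run as control.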

On to `CC/C=C1/C=CC(=O)[C@@H](O)[C@]12C(=O)N(OC)[C@@](C)(OC)[C@@H]2O`, for which the result was inactive.
